# High-throughput results as filed in PubChem BioAssay.
# T cruzi HTS = inhibitors of intracellular Trypanosoma cruzi | intracellular Trypanosoma cruzi in host cells, plate reader | activity score (inhibition), % at 5.01 µM | hit rate 4.9% among 22,000 | AID 651903; in the data active = activity score above about 55%;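 also: parasites and compound incubated about four days before reading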
# A1 apoptosis 2 = compounds inhibiting A1, read as caspase activation. caspase activation, % (no concentration beside the values). MEF A1-2A-BIM cells, caspase-Glo luminescence, 3 h; percent of clofoctol response, DMSO zero. 24,000 tested, under 10 active; in the data active = caspase activation above about 5.9%
#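 System: mouse embryonic fibroblasts co-expressing A1 and BIM (A1-2A-BIM), primed for A1 dependence; amount: 2500 cells/well; doses: 50 nL pinned compound; schedule: cells settled overnight, compound exposure 3 h at 37 °C, 5% CO2; detection: Caspase-Glo 3/7 luminescence, 1 h at room temperature; read-out: Caspase-3/7 activation, seen as rise in luminescence signal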
# INS-1E rescue = INS-1E beta cell protection from cytokine death. hit rate 0.1% among 20,000. protection from cytokine-induced ATP loss, % at 10 µM. INS-1E cytokine-induced death, ATP luminescence, 48 h; normalised: neutral wells 0, positive control 100;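 active = mean replicate protection from cytokine-induced ATP loss at least 50% and at least 75% of replicates each reaching 50%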
#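 Assay system – rat INS-1E insulinoma cell line · Quantity – 8000 cells per well · Buffer or medium – RPMI without phenol red, 5% FBS · Schedule – 48 h co-treatment, 10 min post-lysis read · Technique – luminescent ATP assay (CellTiter-Glo)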
# Numbers stand for hits; . = inactive; ? = inconclusive; / = no result given. The sample as a whole holds a higher share of hits than the screen did.
SMILES,T cruzi HTS,A1 apoptosis 2,INS-1E rescue
O=C(NO)c1cccc(C(=O)N/N=C/c2cn(S(=O)(=O)c3ccccc3)c3ccccc23)c1,.,.,.
Cc1ccc(S(=O)(=O)Nc2ccc3c(c2)C(=O)N([C@H](C)CO)C[C@@H](C)[C@@H](CN(C)Cc2ccc(Cl)c(Cl)c2)O3)cc1,.,/,.
C[C@H](CO)N1C[C@H](C)[C@@H](CN(C)Cc2ccc(Oc3ccccc3)cc2)Oc2c(NS(=O)(=O)c3ccc(Cl)cc3)cccc2C1=O,65,/,.
O=C(CCCCCC(=O)N/N=C/c1ccc([N+](=O)[O-])c(O)c1)NO,.,.,.
O=C(CCCCCC(=O)N/N=C/c1ccc(O)c2ccccc12)NO,.,.,57
COC(=O)CCCCCCC(=O)N/N=C/c1ccc(C(F)(F)F)cc1,.,/,.
C[C@@H]1CN([C@H](C)CO)C(=O)c2cccc(NC(=O)Nc3ccc(C(F)(F)F)cc3)c2O[C@@H]1CN(C)C(=O)NC1CCCCC1,82,.,.
Cc1noc(C)c1S(=O)(=O)Nc1ccc2c(c1)C(=O)N([C@H](C)CO)C[C@H](C)[C@H](CN(C)Cc1ccc(Cl)c(Cl)c1)O2,?,.,.
C[C@H]1CN([C@@H](C)CO)C(=O)Cc2cc(NS(=O)(=O)c3ccc(Cl)cc3)ccc2O[C@@H]1CN(C)Cc1ccc(C(=O)Nc2ccccc2N)cc1,/,.,/
C[C@@H]1CN([C@@H](C)CO)C(=O)Cc2cc(NC(=O)Nc3ccc(C(F)(F)F)cc3)ccc2O[C@H]1CN(C)Cc1ccc(-c2ccccc2)cc1,/,.,/
CC1(C)COC(CCC/C=N/NC(=O)CCCCCCC(=O)Nc2ccccc2O)OC1,.,/,.
C[C@H]1CN([C@@H](C)CO)C(=O)Cc2cc(NS(=O)(=O)c3ccccc3)ccc2O[C@@H]1CN(C)Cc1ccc(C(F)(F)F)cc1,67.0,/,.
Cc1ccc(S(=O)(=O)N(C)C[C@@H]2Oc3ncc(C#Cc4ccc(C(F)(F)F)cc4)cc3C(=O)N([C@H](C)CO)C[C@@H]2C)cc1,89,.,.
C[C@@H]1CN([C@H](C)CO)C(=O)Cc2cc(NC(=O)Nc3cccc4ccccc34)ccc2O[C@H]1CN(C)CC1CCCCC1,68.5,/,.
C[C@H]1CN([C@@H](C)CO)C(=O)c2cccc(NS(=O)(=O)c3ccccc3)c2O[C@@H]1CN(C)Cc1ccc(Oc2ccccc2)cc1,.,.,.
COCCOC(=O)N1C(=O)[C@@]2(c3cc(C#Cc4ccc(OC)cc4)ccc31)[C@H](c1ccc(OCCO)cc1)N1[C@H](c3ccccc3)[C@H](c3ccccc3)OC(=O)[C@H]1[C@@H]2C(=O)NC[C@H](O)c1ccccc1,/,.,/
C[C@H]1CN([C@@H](C)CO)C(=O)c2cccc(NC(=O)CCCCCC(=O)Nc3ccccc3N)c2O[C@@H]1CN(C)S(=O)(=O)c1ccc(Cl)cc1,.,.,.
C[C@H](CO)N1C[C@H](C)[C@@H](CN(C)Cc2ccc(C(=O)Nc3ccccc3N)cc2)Oc2c(NC(=O)Nc3ccccc3)cccc2C1=O,61,/,.
C[C@H](CO)N1C[C@H](C)[C@@H](CN(C)Cc2ccc(-c3ccccc3)cc2)Oc2ccc(NS(=O)(=O)c3ccc(Cl)cc3)cc2C1=O,.,/,.
C[C@@H]1CN([C@@H](C)CO)C(=O)c2cccc(NC(=O)Nc3ccccc3)c2O[C@H]1CN(C)Cc1ccc(C(=O)Nc2ccccc2N)cc1,.,.,.
Cc1ccc(S(=O)(=O)Nc2ccc3c(c2)C(=O)N([C@H](C)CO)C[C@H](C)[C@H](CN(C)C(=O)Nc2ccc(C(F)(F)F)cc2)OCCCC[C@@H](C)O3)cc1,63,.,.
C[C@H]1CN([C@@H](C)CO)C(=O)c2cc(NC(=O)Nc3cccc4ccccc34)ccc2O[C@H]1CN(C)Cc1ccc(-c2ccccc2)cc1,.,.,/
O=C(CCCCCCC(=O)Nc1ccccc1O)N/N=C/c1cc(Br)ccc1O,.,.,.
O=C(N/N=C/c1ccccc1)c1ccccc1O,.,.,.
O=C(CCCCC(=O)N/N=C/c1ccc2ccccc2c1)NO,.,.,73
SMILES,T cruzi HTS,A1 apoptosis 2,INS-1E rescue
COc1ccc(S(=O)(=O)Nc2ccc3c(c2)CC(=O)N([C@H](C)CO)C[C@@H](C)[C@@H](CN(C)S(=O)(=O)c2ccc(C)cc2)O3)cc1,61,.,.
C[C@@H]1CN([C@@H](C)CO)C(=O)Cc2cc(NC(=O)Cc3ccccc3)ccc2O[C@@H]1CN(C)Cc1ccc(Cl)c(Cl)c1,66,.,.
O=C(N/N=C/c1cc(O)ccc1O)c1ccccn1,.,.,.
C[C@@H]1CN([C@@H](C)CO)C(=O)c2cccc(NS(=O)(=O)c3ccc(Cl)cc3)c2O[C@@H]1CN(C)Cc1ccc(-c2ccccc2)cc1,63,.,.
C[C@H]1CN([C@@H](C)CO)C(=O)c2cccc(NC(=O)Nc3ccc(F)cc3)c2O[C@@H]1CN(C)Cc1ccc(C(=O)Nc2ccccc2N)cc1,66.7,.,.
O=C(N/N=C/c1ccc(O)cc1)c1ccccc1O,.,.,.
O=C(N/N=C/c1ccc(-n2ccnc2)cc1)c1ccccn1,.,.,.
C[C@@H]1CCCCO[C@H](CN(C)Cc2ccccc2)[C@@H](C)CN([C@H](C)CO)C(=O)c2cc(NC(=O)Nc3ccc(C(F)(F)F)cc3)ccc2O1,71.1,.,.
O=C(O)CCCCCCC(=O)N/N=C/c1cccc2ccccc12,.,/,.
COc1cc(/C=C/C=N/NC(=O)c2cccc(C(=O)NO)c2)ccc1O,.,.,.
CC(/C=C/C(=O)NO)=C\c1ccccc1OCc1cn(C[C@@H]2CCCN2S(=O)(=O)c2ccc(C)cc2)nn1,/,.,/
C[C@H](CO)N1C[C@H](C)[C@H](CN(C)Cc2ccc(C(=O)Nc3ccccc3N)cc2)Oc2c(NC(=O)Nc3ccc(F)cc3)cccc2C1=O,.,.,.
C[C@@H]1CN([C@@H](C)CO)C(=O)Cc2cc(NC(=O)c3ccncc3)ccc2O[C@@H]1CN(C)Cc1ccccc1,.,/,.
C[C@@H]1CN([C@H](C)CO)C(=O)Cc2cc(N(C)C)ccc2O[C@@H]1CN(C)Cc1ccc2c(c1)OCO2,.,/,.
C[C@@H]1CN([C@H](C)CO)C(=O)c2cccc(NC(=O)Nc3ccc(F)cc3)c2O[C@H]1CN(C)Cc1ccc(C(=O)Nc2ccccc2N)cc1,78.3,.,.
C[C@@H]1CN([C@@H](C)CO)C(=O)Cc2cc(N(C)C)ccc2O[C@@H]1CN(C)Cc1ccc(Cl)c(Cl)c1,.,.,.
C[C@@H]1CN([C@H](C)CO)C(=O)c2cccc(NC(=O)C3CCCCC3)c2O[C@@H]1CN(C)Cc1ccc(Oc2ccccc2)cc1,.,.,.
C[C@H](CO)N1C[C@H](C)[C@@H](CN(C)S(=O)(=O)c2ccc(Cl)cc2)Oc2ccc(NS(=O)(=O)c3ccc(Cl)cc3)cc2C1=O,.,.,.
C[C@H]1CN([C@@H](C)CO)C(=O)Cc2cc(NC(=O)Nc3ccc(C(F)(F)F)cc3)ccc2O[C@@H]1CN(C)Cc1ccc(C(=O)O)cc1,.,/,.
COc1ccc(NC(=O)N(C)C[C@@H]2Oc3ncc(C#CC(C)(C)O)cc3C(=O)N([C@H](C)CO)C[C@@H]2C)cc1,.,.,/
